According to ChEMBL document CHEMBL4400542, “Epidermal Growth Factor Receptor-Targeted Multifunctional Photosensitizers for Bladder Cancer Imaging and Photodynamic Therapy” (J Med Chem, 2019):

Key:
[1] = Drug accumulation in lysosomes of human UM-UC-3 cells at 500 nM formulated with 1% tween 80 solution after 24 hrs by lysosphere green based fluorimetry; type: ADME, subcellular, Lysosome; settings: umuc3, 24 h, 0.5 µM
T-24 [2] = assay: Induction of apoptosis in human T24 cells assessed as increase in apoptotic cells at 1 uM in absence of light by Annexin V/propidium iodide-staining based flow cytometry; type: cell-based; settings: t-24, 1 µM
[3] = Drug accumulation in mitochondria of human UM-UC-3 cells at 500 nM formulated with 2% pluronic F-127 solution after 24 hrs by mitotracker red based fluorimetry; type: ADME; settings: umuc3, 24 h, 0.5 µM
[4] = Drug uptake in human T24 cells xenografted in SCID mouse at 0.47 umol/kg formulated with 1% tween 80 solution and measured at 24 hrs post injection by IVIS analysis; type: ADME, cell-based, T-24; settings: in vivo
Procedure, shortened: (§1)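 SCID mice (3/group) bearing UMUC3 or T24 tumors of 4–5 mm injected with PS at 0.47 µmol/kg in Tween80 or Pluronic F-127. Tumor, liver and skin fluorescence followed by IVIS optical imaging (ex 675 nm, em 720) at several time points including 24 h.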

[5] = Drug uptake in human UM-UC-3 cells assessed as increase in gray value intensity at 500 nM after 48 hrs in presence of gleevec by Hoechst 33342 staining based fluorescence microscopy; type: ADME, cell-based; settings: umuc3, 24 h, 0.5 µM, in the assay text read “after 24 hrs” for “after 48 hrs”
Procedure, shortened: (§2)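 Cells plated at 100k per well, grown to 80% confluency, refreshed, then incubated 24 h with PS at 500 nM with or without Gleevec 5 µM. Washed twice with PBS, Hoechst 33342 added, imaged by fluorescence microscopy; grey value normalized to cell number, triplicate groups and images.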

[6] = Drug uptake in human T24 cells xenografted in SCID mouse at 0.47 umol/kg formulated with 2% pluronic F-127 solution and measured at 24 hrs post injection by IVIS analysis; type: ADME, cell-based, T-24; settings: in vivo; procedure, shortened: as §1
[7] = Stability at -20 degC for 2 months; type: physicochemical; settings: 1461 h
Procedure, shortened: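 Formulated PS stored at -4 °C or -20 °C for two months; checked for precipitation and pH change.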

[8] = Drug uptake in human UM-UC-3 cells xenografted in SCID mouse at 0.47 umol/kg formulated with 2% pluronic F-127 solution and measured at 24 hrs post injection by IVIS analysis; type: ADME, cell-based, UMUC3; settings: in vivo; procedure, shortened: as §1
T-24 [9] = assay: Photo-activated cytotoxicity against human T24 cells assessed as reduction in cell viability preincubated for 24 hrs followed by 1 J/cm2 light irradiation and measured after 48 hrs formulated with 2% pluronic F-127 solution by MTT assay; type: functional, cell-based; settings: T-24, light or radiation study
Procedure, shortened: (§3)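 Cells plated at 10k per well, allowed 24 h to adhere, then PS added in two-fold dilutions from 1 µM top for 24 h. Irradiated at 665 nm, 1.0 J/cm2 at 3.2 mW/cm2. Viability by MTT 48 h after PDT: about 2 h incubation, formazan dissolved in DMSO, absorbance at 570 nm.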

UMUC3 [10] = assay: Photo-activated cytotoxicity against human UM-UC-3 cells assessed as reduction in cell viability preincubated for 24 hrs followed by 1 J/cm2 light irradiation and measured after 48 hrs formulated with 1% tween 80 solution by MTT assay; type: functional, cell-based; settings: UMUC3, light or radiation study; procedure, shortened: as §3
[11] = Drug accumulation in lysosomes of human T24 cells at 500 nM formulated with 2% pluronic F-127 solution after 24 hrs by lysosphere green based fluorimetry; type: ADME, subcellular, Lysosome; settings: t-24, 24 h, 0.5 µM
[12] = Stability at -4 degC for 2 months; type: physicochemical; settings: 1461 h
Procedure, shortened: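 Photosensitizer formulations in Tween80 or Pluronic F-127 were stored at -4 °C, alongside a -20 °C set, for two months. Stability was judged by visible precipitation and change in pH.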

[13] = Drug accumulation in mitochondria of human T24 cells at 500 nM formulated with 1% tween 80 solution after 24 hrs by mitotracker red based fluorimetry; type: ADME; settings: t-24, 24 h, 0.5 µM
[14] = Drug uptake in human T24 cells assessed as increase in gray value intensity at 1 uM pretreated for 24 hrs followed by compound washout and measured after 4 hrs by Hoechst 33342 staining based fluorescence microscopy; type: ADME, cell-based; settings: t-24, 4 h
Procedure, shortened: (§4)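 Cells pre-incubated 24 h with free erlotinib before PS addition. Legend describes PS at 1 uM or erlotinib at 3 uM for 4 h, then three warm PBS washes. Imaged by fluorescence microscopy; grey value per field normalized to cell count, triplicate wells, each imaged in triplicate.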

UMUC3 [15] = assay: Induction of apoptosis in human UM-UC-3 cells assessed as increase in apoptotic cells at 1 uM in absence of light by Annexin V/propidium iodide-staining based flow cytometry; type: cell-based; settings: umuc3, 1 µM
[16] = Drug accumulation in human UM-UC-3 cells at 500 nM formulated with 2% pluronic F-127 solution after 24 hrs by CARY-fluorimetry; type: ADME, cell-based; settings: umuc3, 24 h, 0.5 µM
[17] = Drug uptake in human UM-UC-3 cells assessed as increase in gray value intensity at 500 nM after 48 hrs in absence of gleevec by Hoechst 33342 staining based fluorescence microscopy; type: ADME, cell-based; settings: umuc3, 24 h, 0.5 µM, in the assay text read “24 hrs” for “48 hrs”; procedure, shortened: as §2
[18] = Drug uptake in human UM-UC-3 cells assessed as increase in gray value intensity at 1 uM pretreated for 24 hrs followed by compound washout and measured after 4 hrs by Hoechst 33342 staining based fluorescence microscopy; type: ADME, cell-based; settings: umuc3, 4 h; procedure, shortened: as §4
[19] = Drug accumulation in lysosomes of human T24 cells at 500 nM formulated with 1% tween 80 solution after 24 hrs by lysosphere green based fluorimetry; type: ADME, subcellular, Lysosome; settings: t-24, 24 h, 0.5 µM
[20] = Drug accumulation in mitochondria of human T24 cells at 500 nM formulated with 2% pluronic F-127 solution after 24 hrs by mitotracker red based fluorimetry; type: ADME; settings: t-24, 24 h, 0.5 µM
UMUC3 [21] = assay: Photo-activated cytotoxicity against human UM-UC-3 cells assessed as reduction in cell viability preincubated for 24 hrs followed by 1 J/cm2 light irradiation and measured after 48 hrs formulated with 2% pluronic F-127 solution by MTT assay; type: functional, cell-based; settings: UMUC3, light or radiation study; procedure, shortened: as §3
T-24 [22] = assay: Photo-activated cytotoxicity against human T24 cells assessed as reduction in cell viability preincubated for 24 hrs followed by 1 J/cm2 light irradiation and measured after 48 hrs formulated with 1% tween 80 solution by MTT assay; type: functional, cell-based; settings: T-24, light or radiation study; procedure, shortened: as §3
[23] = Drug accumulation in mitochondria of human UM-UC-3 cells at 500 nM formulated with 1% tween 80 solution after 24 hrs by mitotracker red based fluorimetry; type: ADME; settings: umuc3, 24 h, 0.5 µM
UMUC3 [24] = assay: Induction of oxidative stress in human UM-UC-3 cells assessed as increase in ROS production at 1 uM in presence of 1 J/cm2 light irradiation and measured at 20 min post light exposure by DCFDA-fluorescence based assay relative to control; type: functional
Procedure, shortened: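 UMUC3 cells at 10k per well; after 24 h, PS added at 1 µM for 24 h (Tween80 formulation). DCFDA 1 µM for 20 min, fluorescence read (ex 492, em 517). Then 665 nm light, 1 J total at 3.2 mW/cm2, and read again. No-DCFDA background subtracted; 0.05% H2O2 control wells.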

[25] = Drug accumulation in human UM-UC-3 cells at 500 nM formulated with 1% tween 80 solution after 24 hrs by CARY-fluorimetry; type: ADME, cell-based; settings: umuc3, 24 h, 0.5 µM
[26] = Drug accumulation in lysosomes of human UM-UC-3 cells at 500 nM formulated with 2% pluronic F-127 solution after 24 hrs by lysosphere green based fluorimetry; type: ADME, subcellular, Lysosome; settings: umuc3, 24 h, 0.5 µM
UMUC3 [27] = assay: Anti-tumor activity against human UM-UC-3 cells xenografted in SCID mouse assessed as tumor cure at 0.47 umol/kg, iv in presence of 135 J/cm2 light irradiation at 24 hrs post injection and measured at day 60; type: functional
Procedure, shortened: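 UMUC-3 cells implanted in right flank of SCID mice; at 4–5 mm tumors, PS given i.v. at 0.47 µmol/kg. Tumors exposed to 665 nm light, 135 J/cm2 at 75 mW/cm2, 24 h post-injection. Tumor regrowth monitored daily; mice euthanized at >400 mm3; tumor-free status scored at day 60.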

[28] = Drug uptake in human UM-UC-3 cells xenografted in SCID mouse at 0.47 umol/kg formulated with 1% tween 80 solution and measured at 24 hrs post injection by IVIS analysis; type: ADME, cell-based, UMUC3; settings: in vivo; procedure, shortened: as §1

With `CCC1=C(C)c2cc3[nH]c(cc4nc(c5c6[nH]c(cc1n2)c(C)c6C(=O)C5)[C@@H](CCC(=O)NCc1cccc(C#Cc2cccc(Nc5ncnc6cc(OCCOC)c(OCCOC)cc56)c2)c1)[C@@H]4C)c(C)c3C(C)OCc1cccc([127I])c1` (stereo partly drawn) the Drug uptake [1] was “Active”, the Activity (T-24 [2]) was “Non-Toxic” and the Drug uptake [3] was “Active”. For the same molecule, the Drug uptake [4] was “Active”, the Drug uptake [5] was “Not Active” and the Drug uptake [6] was “Active”. For the same molecule, the Stability [7] was “Stable”, the Drug uptake [8] was “Active” and the IC50 (T-24 [9]) was 315 nM. For the same molecule, the IC50 (UMUC3 [10]) was 36.4 nM, the Drug uptake [11] was “Active” and the Stability [12] was “Stable”. For the same molecule, the Drug uptake [13] was “Active”, the Drug uptake [14] was “Active” and the Activity (UMUC3 [15]) was “Non-Toxic”. For the same molecule, the Drug uptake [16] was “Active”, the Drug uptake [17] was “Not Active” and the Drug uptake [18] was “Not Active”. For the same molecule, the Drug uptake [19] was “Active”, the Drug uptake [20] was “Active” and the IC50 (UMUC3 [21]) was 58.4 nM. For the same molecule, the IC50 (T-24 [22]) was 137 nM, the Drug uptake [23] was “Active” and the “fold change (FC)” value (UMUC3 [24]) was 4.5. For the same molecule, the Drug uptake [25] was “Active”, the Drug uptake [26] was “Active” and the Activity (UMUC3 [27]) was 55%. For the same molecule, the Drug uptake [28] was “Active”.
